Screening results deposited in PubChem by Johns Hopkins Ion Channel Center.
Compounds with a hit are over-represented: about 3.5% of the library has one in this group of screens.
RGS4 inh = RGS4 inhibitors, primary screen, cell-based, HEK293 M3R inducible RGS4, calcium flux. Fluo-4 calcium flux; stronger effect = higher value; triggered by carbachol at its EC20. Regulator of G-protein signaling 4 (Homo sapiens), P49798. B-score at 10 µM. hit rate 0.45% among 310,000;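 active = B-score, a plate-corrected calcium signal, over three deviations above library mean, with baseline fluorescence within five deviations of library mean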;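 note: RGS4 expression induced by doxycycline in cells with stable M3 receptor; B-score is computed from the integrated fluorescence ratio over baseline after carbachol; higher B-score means a larger calcium signal and so more RGS4 inhibition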
Target sequence (P49798 whole entry, looked up): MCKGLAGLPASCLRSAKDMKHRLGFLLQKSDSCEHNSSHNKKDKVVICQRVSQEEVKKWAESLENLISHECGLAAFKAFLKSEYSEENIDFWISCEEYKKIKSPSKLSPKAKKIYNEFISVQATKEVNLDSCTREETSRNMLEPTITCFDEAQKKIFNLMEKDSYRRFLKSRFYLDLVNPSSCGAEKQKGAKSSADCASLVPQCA
MrgX1 antagonist = antagonists of human MrgX1 receptor, primary screen, HEK293 cells, Fluo-4 calcium flux; B-score at 10 µM; Mas-related G-protein coupled receptor member X1 (Homo sapiens), Q96LB2; BAM8-22 antagonism; stronger effect = lower value; hit rate 1.3% among 310,000;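 active = calcium-response B-score plate-corrected more than 3 library SD below zero, starting fluorescence within 5 deviations, no agonist response on first addition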;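 note: peak minus trough fluorescence over baseline after final BAM8-22 challenge near maximal dose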
Target sequence (Q96LB2 whole entry, looked up): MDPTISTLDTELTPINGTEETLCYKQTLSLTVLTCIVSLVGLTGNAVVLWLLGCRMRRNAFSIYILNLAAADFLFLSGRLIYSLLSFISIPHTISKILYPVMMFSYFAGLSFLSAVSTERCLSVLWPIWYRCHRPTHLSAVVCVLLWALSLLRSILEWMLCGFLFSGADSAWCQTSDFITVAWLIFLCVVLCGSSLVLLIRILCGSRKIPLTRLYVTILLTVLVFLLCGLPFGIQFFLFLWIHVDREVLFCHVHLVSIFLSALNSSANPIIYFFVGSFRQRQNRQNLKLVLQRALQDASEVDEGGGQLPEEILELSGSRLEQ
MrgX1 ag = agonists of human MrgX1 receptor, primary screen, HEK293 cells, Fluo-4 calcium flux | Mas-related G-protein coupled receptor member X1 (Homo sapiens), Q96LB2 | Fluo-4 calcium fluorescence, agonist mode; stronger effect = higher value | B-score at 10 µM | hit rate 0.44% among 310,000 | AID 588627, 2011;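 active = calcium response B-score plate-corrected fluorescence ratio at least 3 library SD, with starting fluorescence B-score inside 5 SD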
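Assay system: MrgX1-expressing HEK293 cells / Amount: fifteen thousand cells per well / Doses: test compound in the initial addition of three / Timing: cells plated overnight, dye loaded 0.5 h 37 °C, 0.5 h room temperature / Technique: kinetic calcium dye fluorescence, Fluo-4 NW / Control set: positive and negative controls per plate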
MrgX1 allo act = positive allosteric modulators of MrgX1, primary screen, HEK293 cells, Fluo-4 calcium flux | AID 588675, 2011 | B-score at 10 µM | FDSS; stronger effect = higher value | hit rate 0.63% among 310,000;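 active = plate-corrected calcium response at least 3 library SD above typical, normal starting fluorescence, not activating the receptor alone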;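 note: compound read alongside a low EC10 to EC30 dose of BAM8-22 agonist; peak minus trough fluorescence over baseline measured at the second addition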
RGS4 pot = RGS4 potentiators or activators, primary screen, cell-based, HEK293 M3R inducible RGS4, calcium flux. carbachol calcium flux Fluo4; stronger effect = lower value. B-score at 10 µM. AID 463111, 2010. hit rate 0.92% among 310,000;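 active = B-score of the integrated calcium signal more than 4 SD below the library mean, with starting fluorescence not abnormally high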;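 note: negative B-score means reduced calcium response which marks RGS4 activation or potentiation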
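Assay system: Inducible-RGS4 HEK293 cells carrying M3 receptor | Schedule: Compound preincubation 20 min at room temperature before agonist | Signal: Kinetic calcium fluorescence imaging with Fluo4-AM dye, 2 µM | Read-out basis: B score from integrated fluorescence ratio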
RGS4 inh valid = enhanced carbachol calcium response, M3R/RGS4 cells, RGS4 inhibitor project, cell-based, validation screen, HEK293 M3R/RGS4, calcium flux; shares compounds with RGS4 inh; carbachol calcium Fluo-4 fluorescence; carbachol added at its EC20; 0 = buffer wells, 100 = carbachol control; hit rate 65% among 1,700; calcium response, % at 10 µM;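 active = duplicate-averaged calcium response above the buffer-only control mean plus 5 SD of those controls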;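 note: integrated fluorescence ratio F max minus min over baseline F0; higher response in RGS4-induced cells means RGS4 inhibition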
M3R Ca ctr = carbachol calcium response in non-induced M3R cells, confirmation, counter-screen for RGS4 inhibitor project, cell-based, HEK293 M3R. shares compounds with RGS4 inh. carbachol calcium Fluo-4; submaximal (EC20) carbachol stimulus; buffer wells 0%, carbachol control wells 100%. activity (percent), % at 10 µM. hit rate 20% among 1,900; call rule not given here;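 note: RGS4 induction absent so cells express M3R without RGS4; higher means more calcium signal and flags a non-specific hit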
RGS4 inh ctr2 = second counter-screen for RGS4 inhibitors: non-induced cells without carbachol | shares compounds with RGS4 inh | hit rate 22% among 1,900 | HEK293 M3R/RGS4 non-induced, Fluo-4 calcium, no carbachol; normalised: buffer wells 0%, carbachol wells 100% | calcium response (agonist-mode artifact), % at 10 µM;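 active = duplicate-averaged calcium rise in uninduced cells above buffer wells' mean plus 5 SD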
* = called active by the depositor; i = inactive; nt = not tested or not shown.

SMILES	RGS4 inh	MrgX1 antagonist	MrgX1 ag	MrgX1 allo act	RGS4 pot	RGS4 inh valid	M3R Ca ctr	RGS4 inh ctr2
CCc1ccc2cccc3c2c1N=CN3C	i	i	i	i	i	nt	nt	nt
O=[N+]([O-])c1cc([N+](=O)[O-])c(Oc2ccc(Cl)c3cccnc23)cc1NN1CCCCC1	i	i	i	i	i	nt	nt	nt
CCOC(=O)C1CCN(Cc2cc(=O)oc3cc(C)ccc23)CC1	5.5*	i	i	i	i	i	i	i
CCc1ccc2[nH]c(=O)c(CN(Cc3ccccc3OC)Cc3nnnn3Cc3ccco3)cc2c1	i	i	i	i	i	i	i	18%*
O=C(NCc1ccc(Cl)s1)C1CCC(=O)N(CCc2ccccn2)C1 (centres undefined)	i	i	i	i	i	nt	nt	nt
CCOC(=O)c1c(-c2ccc(C)o2)csc1NC(=O)CSc1nncs1	13*	i	i	i	i	11%*	i	i
COc1ccc(OC)c(-c2cc(C(=O)NC3CCCC3)c3ccccc3n2)c1	i	i	i	i	i	nt	nt	nt
CN(Cc1ccccn1)C(=O)CC1C(=O)NCCN1Cc1ccc(F)cc1Cl (centres undefined)	i	i	i	i	i	i	i	14%*
Cc1ccc(C(=O)Nc2nc3ccc(S(C)(=O)=O)cc3s2)o1	i	i	i	i	i	nt	nt	nt
CCN(C(=S)Nc1ccccc1F)C1CCCCC1	i	i	i	i	i	nt	nt	nt
CC1(S(=O)(=O)O)CC(=O)c2ccccc2C1=O (centres undefined)	i	i	i	i	i	nt	nt	nt
Cc1cc(NS(=O)(=O)c2c(C)[nH]c(=O)[nH]c2=O)ccc1Br	i	i	i	i	i	nt	nt	nt
CCOc1ccc2nc(Cl)c(/C=C/C(=O)c3ccco3)cc2c1	9.5*	i	i	i	i	i	40%*	i
COCCn1nnnc1C(c1cccs1)N1CCN(c2nc3ccccc3s2)CC1 (centres undefined)	i	i	i	i	i	nt	nt	nt
C=CCNC(=O)COC(=O)c1nc2nccc(C)n2n1	i	i	i	i	i	nt	i	i
Cn1nc(C(=O)NCc2ccccc2)c2ccccc2c1=O	i	i	i	i	i	nt	nt	nt
CCOC(=O)c1c(NC(=O)Cn2cnc([N+](=O)[O-])n2)sc2c1CCC(C)C2 (centres undefined)	i	i	i	i	i	nt	nt	nt
O=C(Nc1ccc(F)cc1)c1cc2cc(Cl)ccc2[nH]1	i	i	i	i	i	nt	nt	nt
Cc1ccccc1C(=O)Oc1cc(N)n(S(C)(=O)=O)n1	i	i	i	i	i	nt	nt	nt
COc1ccc(NC2=C(Cl)C(=O)N(c3ccccc3)C2=O)c(OC)c1	i	i	i	i	i	nt	nt	nt
Nn1c(Cc2cccc3ccccc23)nnc1SCCOc1ccc(Br)cc1	i	i	i	i	i	i	i	i
O=C(O)CSc1nc(-c2ccc(Cl)cc2)nc2c1oc1ccccc12	4.8*	i	i	i	i	9.0%*	i	7.0%*
CCOCCCNC(=O)CN1C(=O)CSc2ccc(S(=O)(=O)N3CCOCC3)cc21	i	i	i	i	i	i	i	i
Cc1ccc(SCc2c(-c3ccccc3)nn(C)c2Cl)cc1	i	i	i	i	i	nt	nt	nt
CCOCCCNC(=O)CN1C(=O)COc2ccc(S(=O)(=O)N3CCCC3)cc21	i	i	i	i	i	nt	i	i
SMILES	RGS4 inh	MrgX1 antagonist	MrgX1 ag	MrgX1 allo act	RGS4 pot	RGS4 inh valid	M3R Ca ctr	RGS4 inh ctr2
CCOc1cc(S(=O)(=O)N2CCCC2)c(C)cc1C	i	i	i	i	i	nt	nt	nt
O=C(CC1C(=O)NCCN1C(=O)Nc1ccc(Cl)cc1)Nc1ccc(F)cc1 (centres undefined)	5.6*	i	i	i	i	23%*	37%*	12%*
Cc1cc(C(=O)Nc2sc(C)c(C)c2C#N)c(C)o1	7.5*	i	i	i	i	12%*	i	10%*
CN(C)c1ccc(NC(=O)C[n+]2ccccc2)cc1	i	i	i	i	i	nt	nt	nt
COc1ccc(CNC(=O)CN(C(=O)c2csnn2)c2cccc(C(C)=O)c2)cc1	i	i	i	i	i	nt	nt	nt
C=CCSc1nc2ccccc2n1C(=O)/C=C/c1ccc(OC)c(OC)c1	i	i	i	i	i	nt	i	12%*
COc1ccc(NC(=O)N2CCNC(=O)C2CC(=O)Nc2ccc(F)cc2)cc1 (centres undefined)	i	i	i	i	i	i	i	i
CCc1nccn1CCC(=O)N1CCCC(N2CCN(c3cccc(Cl)c3)CC2)C1 (centres undefined)	i	i	i	i	i	nt	nt	nt
Cc1ccc(C(C2C(=O)CC(C)(C)CC2=O)C2C(=O)CC(C)(C)CC2=O)s1	25*	i	i	i	i	17%*	i	i
CC(=O)N1CCN(C(=O)c2ccc(OC3CCN(CCc4ccccc4)CC3)cc2)CC1	i	i	i	i	i	nt	nt	nt
O=C(/C=C/c1ccc(O)c(O)c1)c1ccccc1O	13*	i	i	14*	i	25%*	48%*	i
CSc1ccccc1OCc1cc(C(=O)NCCC2CCCCO2)no1 (centres undefined)	11*	i	i	i	i	i	i	i
Cc1csc(=O)n1CC(=O)OCC(=O)c1c(N)n(CC(C)C)c(=O)n(C)c1=O	i	i	i	i	i	nt	nt	nt
